# Assay results collected from several papers.
# Compare with care: the assays were run in different laboratories.
# Target: Serine/threonine-protein kinase Sgk2 (SGK2, Homo sapiens, UniProt Q9HBY8)
# Sequence (Q9HBY8 1-367, as in one of the studies): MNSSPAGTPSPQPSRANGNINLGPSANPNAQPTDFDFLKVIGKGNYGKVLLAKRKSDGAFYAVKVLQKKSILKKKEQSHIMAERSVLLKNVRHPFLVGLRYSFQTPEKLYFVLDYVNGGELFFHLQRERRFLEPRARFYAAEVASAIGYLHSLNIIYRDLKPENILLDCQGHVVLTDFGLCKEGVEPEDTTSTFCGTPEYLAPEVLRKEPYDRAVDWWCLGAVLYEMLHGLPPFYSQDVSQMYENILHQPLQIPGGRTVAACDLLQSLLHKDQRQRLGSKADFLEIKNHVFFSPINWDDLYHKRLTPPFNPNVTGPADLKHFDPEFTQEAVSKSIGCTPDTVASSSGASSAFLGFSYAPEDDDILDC
SMILES,observed,mode,method,tested at,endpoint,result
CCc1ccccc1C(=O)Nc1n[nH]c2c(C)c(F)c(C3C(C#N)=C(C)N(C)C(C)=C3C#N)cc12,cell-free assay,,competition with immobilised ligand,1 µM,remaining binding,100%
CC(C)(O)[C@H]1CC[C@H](Nc2ccc3ncc(-c4cccc(C(F)(F)F)c4)n3n2)CC1,enzyme activity,inhibitor,,1 µM,remaining activity,96.1%
Cc1cc(NC(=O)c2cccc3cc(-c4cccc5[nH]nc(N)c45)ccc23)ccc1F,enzyme activity,inhibitor,,0.1 µM,activity vs control,76%
CNC(=O)c1cc(Oc2ccc(NC(=O)Nc3ccc(Cl)c(C(F)(F)F)c3)cc2)ccn1,enzyme activity,inhibitor,,0.3 µM,inhibition,3%
O=C(Nc1cnn(-c2csc(C(=O)NC3COC3)c2)c1)Nc1ccccc1Cl,enzyme activity,inhibitor,,5 µM,remaining activity,101%
CCCOc1ccc(OC)c(F)c1C(=O)c1ccc(C(=O)N[C@@H]2CNC[C@H]2NC(=O)c2ccc3[nH]ncc3c2)cc1,enzyme activity,inhibitor,,10 µM,remaining activity,1%
Cc1ccc(C(=O)Nc2ccc(CN3CCN(C)CC3)c(C(F)(F)F)c2)cc1C#Cc1cnc2cccnn12,enzyme activity,inhibitor,,23.5 nM,remaining activity,76%
Cc1ccc(Nc2nccc(N(C)c3ccc4c(C)n(C)nc4c3)n2)cc1S(N)(=O)=O,enzyme activity,inhibitor,,10 µM,inhibition,10%
CSc1cccnc1N1CCN(Cc2nc3ccccc3[nH]2)CC1,cell-free assay,,competition with immobilised ligand,1 µM,remaining binding,81%
CC(C)(C)c1nc2c(s1)c1nc(N)ncc1c1ccc(NS(=O)(=O)c3c(F)cccc3F)c(F)c12,enzyme activity,inhibitor,radiometric,1 µM,remaining activity,91%
Cn1cnc(Br)c1C1=CN(c2ncnc3[nH]cnc23)CCS1,enzyme activity,inhibitor,radiometric,50 nM,inhibition,20.8%
COc1cc(Cl)c(C(=O)N[C@@H](CN[C@H]2CC[C@@H](N)CC2)Cc2ccc(C#N)cc2)cc1-c1ccc(CN[C@H](C)c2ccc(C)cc2)o1,enzyme activity,inhibitor,,1 µM,remaining activity,82%
Cc1nccc(COC(=O)N2C[C@@H]3[C@@H](CNC(=O)c4ccc5[nH]nnc5c4)[C@@H]3C2)n1,cell-free assay,,competition with immobilised ligand,1 µM,remaining binding,100%
CCN(CC)CCNC(=O)c1c(C)[nH]c(/C=C2\C(=O)Nc3ccc(F)cc32)c1C,enzyme activity,inhibitor,,10 µM,inhibition,48%
CNC(=O)Nc1ccc2c(c1)CC[C@@]21OC(=O)N(CC(=O)N(Cc2ccc(F)cc2)[C@@H](C)C(F)(F)F)C1=O,cell-free assay,,competition with immobilised ligand,1 µM,remaining binding,100%
N#CCCc1ccc2c(c1)-c1[nH]c3ccc([N+](=O)[O-])cc3c1CC(=O)N2,cell-free assay,,,0.5 µM,remaining signal,114%
NS(=O)(=O)c1cc(NC(=O)C2(c3ccccc3Cl)CC2)ccc1Oc1cccc(Cl)c1,cell-free assay,,competition with immobilised ligand,1 µM,remaining binding,100%
CN1CC(Oc2cnc(C#N)cc2-c2ccn3nc(NC(=O)C4CC4)cc3c2)C1,enzyme activity,inhibitor,,1 µM,inhibition,-2%
O=C1CCc2cc(Nc3cc(OC4CCOCC4)c([N+](=O)[O-])cc3Cl)ccc2N1,cell-free assay,,competition with immobilised ligand,1 µM,remaining binding,80%
COc1cc2ncnc(Nc3ccc(Oc4ccccc4)cc3C)c2cc1OC,enzyme activity,inhibitor,,1 µM,inhibition,-4%
CCC(=N\O)/C(C)=C/c1ccc(F)cc1,cell-free assay,,competition with immobilised ligand,1 µM,remaining binding,78%
Cc1sc(C(=O)NC2COC2)cc1-n1cc(NC(=O)Nc2c(F)cccc2Cl)cn1,enzyme activity,inhibitor,,10 µM,remaining activity,97.2%
